# Rows were chosen to be rich in hits. Some 3% of all compounds tested hit in one or more screens of this group.
# TAAR1 ag – agonists of human TAAR1; Q96RJ0; CHO RD-HGA16 TAAR1, Fluo-8 calcium fluorescence; vehicle wells 0%, saturating PEA agonist 100%; activation, % at 3 µM; hit rate 0.99% among 360,000;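 active = activation above the mean activation of all test compounds in the run plus 3 SD, cut at about 38% in these data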
#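 test system = CHO RD-HGA16 cells carrying human TAAR1 plus Gα16 | schedule = 17-24 h seeding, 75 min 37 °C dye, 30 min RT | compound dosing = 3 µM single concentration | control set = DMSO and PEA EC100 | replicates = n 1 | signal = Fluo-8 fluorescence, 5 s baseline then 140 s kinetic read | measure = percent activation vs PEA EC100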
# TAAR1 antagonist – human TAAR1 antagonism; Q96RJ0; CHO RD-HGA16 TAAR1, Fluo-8 calcium fluorescence, antagonist; inhibition, % at 3 µM; hit rate 1.5% among 360,000; AID 624466;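 active = inhibition above a per-plate cutoff, the mean inhibition of test compounds on that plate plus 3 SD, cut at about 49% in these data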
#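 System: RD-HGA16 CHO cells with stable hTAAR1 and Gα16 | Probe or stimulus: EC80 β-phenethylamine stimulus | Dosing: 3 µM, single point | Times: Dye loading 75 min at 37 °C, then 30 min room temperature | Measured by: Fluo-8 calcium-sensitive fluorescence | Read-out basis: % inhibition of agonist calcium response | Replicates: n of 1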
# CHRM4 agonist – agonists of human muscarinic M4 receptor (CHRM4); P08173; CHO-K1 hM4/Gqi5, Fluo-8 calcium fluorescence; vehicle 0%, full acetylcholine response 100%; activation, % at 3 µM; hit rate 0.14% among 360,000;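 active = activation above the run mean over all test wells plus 3 SD, cut at about 32% in these data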;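 also: peak over basal fluorescence ratio per well then scaled between controls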
# Target sequence (P08173 whole entry, looked up): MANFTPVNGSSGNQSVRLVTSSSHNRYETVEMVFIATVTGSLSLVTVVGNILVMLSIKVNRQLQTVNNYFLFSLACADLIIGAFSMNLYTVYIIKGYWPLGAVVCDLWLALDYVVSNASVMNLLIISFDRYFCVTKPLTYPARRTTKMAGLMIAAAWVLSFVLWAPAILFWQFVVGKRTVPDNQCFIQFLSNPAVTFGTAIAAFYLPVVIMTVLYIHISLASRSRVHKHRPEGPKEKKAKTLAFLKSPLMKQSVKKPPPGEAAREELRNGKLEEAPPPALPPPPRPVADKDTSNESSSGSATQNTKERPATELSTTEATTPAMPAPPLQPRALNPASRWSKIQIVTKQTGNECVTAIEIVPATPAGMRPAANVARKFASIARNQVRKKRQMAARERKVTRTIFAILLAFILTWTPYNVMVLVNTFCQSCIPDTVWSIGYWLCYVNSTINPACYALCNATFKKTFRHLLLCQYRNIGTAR
# CHRM4 antagonist – blocks acetylcholine activation of human M4 receptor; CHO-hM4 cells, ACh EC80, Fluo-8 calcium fluorescence; AID 624125; P08173; inhibition, % at 3 µM; hit rate 0.73% among 360,000;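 active = inhibition above its plate's cutoff, the mean inhibition of sample wells plus 3 SD, cut at about 27% in these data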
# M4 PAM – positive allosteric modulators of human muscarinic M4 receptor; P08173; CHO-K1 hM4/Gqi5, Fluo-8 calcium fluorescence, ACh EC20; 0% = ACh EC20, 100% = maximal ACh; activation, % at 3 µM; hit rate 0.4% among 360,000; AID 624126;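 active = activation above its plate's cutoff, the mean activation of sample wells plus 3 SD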
# A number is an active result; - = inactive; . = no result shown.
SMILES,TAAR1 ag,TAAR1 antagonist,CHRM4 agonist,CHRM4 antagonist,M4 PAM
CC(C)(O)C#Cc1ccc(CN2CCN(C3CCCCC3)C(CCO)C2)s1 (configuration not stated),-,-,-,27,-
O=C(NNC(=O)c1ccncc1)Nc1ccc(N=Nc2ccccc2)cc1,-,-,-,-,-
N#Cc1ccc(N2CCN(C(=O)c3cccc(F)c3)CC2)c(F)c1,-,-,-,-,16.3
CCCCSc1nc2c(cc1C#N)CCC2,-,-,-,-,-
COC(=O)Cn1c(=NC(=O)c2cccc(OC)c2)sc2cc(OC)ccc21,-,49,-,-,-
CC(C)N(CC#CC(O)(c1ccccc1)c1ccccc1)C(C)C,-,-,-,98,-
O=C(c1ccc2c(=O)n(Cc3ccccc3)c(=S)[nH]c2c1)N1CCOCC1,-,-,-,-,-
CC1(C(=O)NS(=O)(=O)Cc2ccccc2)CCN1C(=O)Cc1ccccc1Cl (configuration not stated),-,-,-,-,-
CC1(C(=O)NCc2cccnc2)CCN1C(=O)c1cccc(F)c1 (configuration not stated),-,-,-,-,-
NS(=O)(=O)c1ccc(CCNc2ccn3nc(-c4cccc(C(F)(F)F)c4)cc3n2)cc1,-,60.8,-,-,-
COc1ccc(C2=Nn3c(nnc3-c3ccccc3F)SC2)cc1OCC1CC1,-,52.4,-,-,-
COc1ccc(CN2CCNC(=O)C2CC(=O)N(Cc2nccn2C)C(C)C)c(OC)c1 (configuration not stated),-,-,-,-,31
CC(=O)N1CCOc2ccc(S(=O)(=O)NCC3CCC(C(=O)NCCC(C)C)CC3)cc21 (configuration not stated),-,-,-,-,15.5
COc1cccc(CN2CCN(Cc3cc(OC)c(OC)c(OC)c3)CC2)c1OC,-,-,-,-,-
CN1CCCCC(NC(=O)c2cccc([N+](=O)[O-])c2)C1=O (configuration not stated),-,-,.,.,.
CCOc1ccccc1CN1CCNC(=O)C1CC(=O)N(C)CCc1cnn(C)c1 (configuration not stated),-,-,-,-,-
COc1ccc(C[C@@H]2CN3C(=NC[C@@H]3Cc3ccc(O)cc3)N2C[C@H](C)NC(=O)CCC2CCCCC2)cc1,.,.,-,28,-
COc1cccc(C(C)(O)c2nc(-c3ccc4c(c3)OCO4)cs2)c1 (configuration not stated),-,-,-,-,-
COC(=O)Cn1c(=NC(=O)c2cc(OC)cc(OC)c2)sc2cc(OC)ccc21,-,-,-,-,-
Cc1ccc(O)c(C(=O)c2cnc3c(c2)c(=O)n(C)c(=O)n3C)c1,-,-,-,-,-
CC(NCCC(c1ccccc1)c1ccccc1)c1ccccc1 (configuration not stated),-,-,-,44.9,-
CC[C@H](C)[C@@H](C(=O)NCCCCCCCCCCC(=O)N1CCN(C(=O)OC(C)(C)C)CC1)n1cc(CCCCCNC(=O)OC(C)(C)C)nn1,-,60.4,-,-,-
CN1CCN(S(=O)(=O)c2ccc(NC(=O)c3cccc(F)c3)cc2)CC1,-,-,-,-,-
COc1ccc(NS(=O)(=O)c2cccc(C(=O)N/N=C/c3ccc4c(c3)OCCO4)c2)cc1,-,-,-,-,-
CCCn1c(N)c(C(=O)CSc2nnc3ccccn23)c(=O)n(C)c1=O,-,-,-,-,27
SMILES,TAAR1 ag,TAAR1 antagonist,CHRM4 agonist,CHRM4 antagonist,M4 PAM
CC1CCN(CCCCOc2cccc(Br)c2)CC1,-,-,-,68,-
COCc1[nH]nc2c1C(c1ccc(Br)cc1)N(c1ccc(OC)cc1)C2=O (configuration not stated),-,-,.,.,.
O=C(CCc1c[nH]c2ccccc12)Nc1ccc(Oc2cccnc2)cc1,-,-,.,.,.
COC(=O)c1sc(-c2ccccc2)cc1NC(=O)c1cc(OC)cc(OC)c1,-,-,-,-,-
Cc1cc(N2CCN(C(=O)OC(C)(C)C)C[C@@H]2C)ccc1N1CCN(Cc2ccccc2)[C@@H](C)C1,-,-,.,.,.
C#CCOCCOCCOCCNc1nc(N2CCN(C(=O)CCCCCCCCCCNC(=O)Cn3cc(C[C@@H](C)O)nn3)CC2)nc(N2CCN(C(=O)CCCCCCCCCCNC(=O)[C@H](CO)n3cc(CCCSC)nn3)CC2)n1,-,49,-,-,-
O=C(Nc1ccc(-c2nc3ccc(NC(=O)c4cccs4)cc3[nH]2)cc1)c1cccs1,-,60.6,-,45.9,-

# Source: PubChem
